Active and inactive are the calls of the source. The rule behind the calls is not given here.
Columns and labels:
HCT-116 = assay: Cytotoxicity against human HCT-116 cells assessed as reduction in cell viability by SRB assay; assay type: functional, cell-based
How it was run: (§1)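 Cells seeded in 96-well plates and exposed to compounds for the stated times. Zero-day controls were incubated 30 min. Cells were fixed and stained with 0.4% SRB in 1% acetic acid, and bound dye was dissolved in 10 mM Tris (pH 10.0). A515 was read, and IC50 was calculated by non-linear regression.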

MDA-MB-231 [1] = assay: Antitumor activity against human MDA-MB-231 cells xenografted in BALB/c nu mouse assessed as tumor growth inhibition at 5 mg/kg, ip administered thrice per week for 38 days by caliper method relative to control; assay type: functional; settings: MDA-MB-231, ip, 912 h, time 38 day, read-out: TGI
How it was run: (§2)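 Female BALB/c-nu mice (5–6 wk) given 1 × 10⁷ luciferase-expressing MDA-MB-231 cells in 50:50 DMEM/Matrigel into the fourth fat pad; randomized after 10 days (six per group). Dosed ip in EtOH/Cremophor/saline (5:5:90) three times weekly for 38 days. Tumor L, W, H measured by caliper, volume = LWH/2; body weight weekly; tumors excised and weighed at termination.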

MDA-MB-231 [2] = assay: Antimetastatic activity against human MDA-MB-231 cells xenografted in BALB/c nu mouse assessed as reduction in luciferase signal in tumor site at 5 to 15 mg/kg, ip administered thrice per week for 38 days measured 1 week post last dose by luciferase based imaging analysis; assay type: functional, organism-based; settings: dose 5-15 mg/kg, time 45.0 day
How it was run: (§3)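 Orthotopic luciferase-expressing MDA-MB-231 model in female BALB/c-nu mice, ip dosing in EtOH/Cremophor/saline (5:5:90) three times weekly for 38 days. One week later anesthetized mice imaged by IVIS 15 min after D-luciferin (150 mg/kg in PBS); lungs and other organs then excised and imaged ex vivo.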

MCF-10A = assay: Cytotoxicity against human MCF-10A cells assessed as reduction in cell viability by SRB assay; assay type: cell-based; how it was run: as §1
SNU-638 = assay: Cytotoxicity against human SNU-638 cells assessed as reduction in cell viability by SRB assay; assay type: functional, cell-based; how it was run: as §1
MDA-MB-231 [3] = assay: Down regulation of ZEB1 mRNA expression in human MDA-MB-231 cells at 50 to 200 nM measured after 24 hrs by RT-PCR analysis; assay type: functional, cell-based; settings: dose 50-200 nM
MDA-MB-231 [4] = assay: Cytotoxicity against human MDA-MB-231 cells assessed as reduction in cell viability by SRB assay; assay type: functional, cell-based; how it was run: as §1
MDA-MB-231 [5] = assay: Antitumor activity against human MDA-MB-231 cells xenografted in BALB/c nu mouse assessed as down regulation of Ki67 expression in tumor tissue at 5 to 15 mg/kg, ip administered thrice per week for 38 days measured 1 week post last dose by H and E staining based immunohistochemical analysis; assay type: functional, organism-based; settings: dose 5-15 mg/kg, time 45.0 day
How it was run: (§4)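 Tumors and lungs from orthotopic MDA-MB-231/Luc nude mice (ip dosing three times weekly, 38 days) fixed in 4% PFA, paraffin-embedded, sectioned, antigen-retrieved. Lungs H&E-stained for metastatic cells; tumor sections immunostained for Ki67, H3K79me2, E-cadherin, vimentin with HRP detection, hematoxylin counterstain, imaged at 200×.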

SK-HEP1 = assay: Cytotoxicity against human SK-HEP1 cells assessed as reduction in cell viability by SRB assay; assay type: functional, cell-based; how it was run: as §1
MDA-MB-231 [6] = assay: Down regulation of ZEB1 expression in human MDA-MB-231 cells at 50 to 200 nM measured after 48 hrs by Western blot analysis; assay type: functional, cell-based; settings: dose 50-200 nM
How it was run: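 MDA-MB-231 cells exposed to compound for 48 h; lysates in 2× SDS sample buffer with orthovanadate and NaF, protein by BCA. 5–20 μg resolved on 8–15% SDS-PAGE, PVDF, BSA block, probed for E-cadherin, N-cadherin, ZEB1, vimentin; ECL detection, β-actin internal control, band densitometry. Mean ± SD (n = 3), three experiments.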

[7] = Selectivity ratio of IC50 for human MCF-10A cells to IC50 for human MDA-MB-231 cells; assay type: toxicity; settings: MCF-10A cells versus MDA-MB-231 cells, read-out: Ratio IC50
MDA-MB-231 [8] = assay: Antimetastatic activity against human MDA-MB-231 cells xenografted in BALB/c nu mouse assessed as reduction in luciferase signal in lung tissue at 5 to 15 mg/kg, ip administered thrice per week for 38 days measured 1 week post last dose by luciferase based imaging analysis; assay type: functional, organism-based; settings: dose 5-15 mg/kg, time 45.0 day; how it was run: as §3
MDA-MB-231 [9] = assay: Antitumor activity against human MDA-MB-231 cells xenografted in BALB/c nu mouse assessed as tumor growth inhibition at 15 mg/kg, ip administered thrice per week for 38 days by caliper method relative to control; assay type: functional; settings: MDA-MB-231, ip, 912 h, time 38 day, read-out: TGI; how it was run: as §2
MDA-MB-231 [10] = assay: Antimetastatic activity against human MDA-MB-231 cells xenografted in BALB/c nu mouse assessed as reduction in metastatic cells in lung tissue at 5 to 15 mg/kg, ip administered thrice per week for 38 days measured 1 week post last dose by H and E staining based immunohistochemical analysis; assay type: functional, organism-based; settings: dose 5-15 mg/kg, time 45.0 day; how it was run: as §4
[11] = target: Histone-lysine N-methyltransferase, H3 lysine-79 specific (Homo sapiens) (UniProt Q8TEK3); assay: Inhibition of human N-terminal GST-tagged DOT1L (2 to 416 residues) expressed in Escherichia coli at 200 nM using DOT1L substrate measured after 2 hrs in presence of SAM by ELISA
Chain of Histone-lysine N-methyltransferase, H3 lysine-79 specific (Homo sapiens) (Q8TEK3 whole entry, looked up, the tested form may be a part): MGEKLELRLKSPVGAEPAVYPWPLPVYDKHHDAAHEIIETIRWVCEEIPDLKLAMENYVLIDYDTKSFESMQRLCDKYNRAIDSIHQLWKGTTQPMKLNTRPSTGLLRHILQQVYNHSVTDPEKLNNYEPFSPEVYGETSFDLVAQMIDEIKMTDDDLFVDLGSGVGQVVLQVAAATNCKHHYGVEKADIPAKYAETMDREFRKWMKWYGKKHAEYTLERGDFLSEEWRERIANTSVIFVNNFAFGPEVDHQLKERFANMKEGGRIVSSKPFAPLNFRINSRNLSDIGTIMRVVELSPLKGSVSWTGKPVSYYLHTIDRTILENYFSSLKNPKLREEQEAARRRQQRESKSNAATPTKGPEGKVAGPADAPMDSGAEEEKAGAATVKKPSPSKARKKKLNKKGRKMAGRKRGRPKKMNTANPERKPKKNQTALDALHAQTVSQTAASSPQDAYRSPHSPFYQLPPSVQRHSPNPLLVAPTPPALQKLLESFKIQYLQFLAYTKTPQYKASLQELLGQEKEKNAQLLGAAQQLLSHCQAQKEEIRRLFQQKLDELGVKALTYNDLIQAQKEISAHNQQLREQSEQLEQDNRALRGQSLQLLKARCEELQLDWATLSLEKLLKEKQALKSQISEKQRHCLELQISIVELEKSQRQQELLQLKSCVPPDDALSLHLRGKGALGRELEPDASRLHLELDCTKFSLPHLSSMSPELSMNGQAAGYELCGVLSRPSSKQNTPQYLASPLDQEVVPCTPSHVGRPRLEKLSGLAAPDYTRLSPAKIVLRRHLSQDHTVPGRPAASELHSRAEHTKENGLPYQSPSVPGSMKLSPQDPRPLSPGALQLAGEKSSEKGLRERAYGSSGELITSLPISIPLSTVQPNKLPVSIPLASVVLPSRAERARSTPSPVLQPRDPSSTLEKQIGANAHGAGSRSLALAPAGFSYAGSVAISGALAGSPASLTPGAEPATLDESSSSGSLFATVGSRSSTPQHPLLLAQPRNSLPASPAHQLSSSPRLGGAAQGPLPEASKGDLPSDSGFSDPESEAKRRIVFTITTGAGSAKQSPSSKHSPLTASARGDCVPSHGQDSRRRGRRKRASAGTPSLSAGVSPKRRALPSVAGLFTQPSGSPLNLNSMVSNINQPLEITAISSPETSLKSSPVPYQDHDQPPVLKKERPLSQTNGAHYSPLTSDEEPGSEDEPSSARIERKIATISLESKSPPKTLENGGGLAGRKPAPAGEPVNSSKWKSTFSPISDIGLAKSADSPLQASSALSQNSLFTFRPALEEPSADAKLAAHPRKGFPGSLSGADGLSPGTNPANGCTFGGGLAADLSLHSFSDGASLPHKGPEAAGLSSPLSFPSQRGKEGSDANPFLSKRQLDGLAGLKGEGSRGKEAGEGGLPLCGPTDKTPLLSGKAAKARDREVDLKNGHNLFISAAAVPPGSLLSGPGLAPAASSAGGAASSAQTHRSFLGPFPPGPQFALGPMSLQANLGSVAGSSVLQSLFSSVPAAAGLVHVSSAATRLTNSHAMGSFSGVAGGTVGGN
How it was run: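 Cell-free DOT1L enzyme activity assay using 500 ng DOT1L per well. Compound was incubated 2 h before read-out. EPZ-5676 (100 nM) was the positive control. Mean ± SD (n = 3), representative of three separate experiments.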

MDA-MB-231 [12] = assay: Antiinvasive activity in human MDA-MB-231 cells assessed as reduction in cell invasion through matrigel-coated chamber after 24 hrs by diff-quik staining based microscopic analysis; assay type: functional; settings: dose 50-400 nM
How it was run: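 MDA-MB-231 cells pretreated with compound (50–400 nM) for 24 h, harvested into serum-free medium and plated at 0.5–1 × 10⁶ cells/chamber on transwell inserts (8 μm pores) coated with type I collagen and 1:20 Matrigel/PBS; 30% FBS medium as chemoattractant below. After 24 h, invaded cells fixed, Diff-Quik stained, counted in 5 random fields at 200×; three separate experiments.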

[13] = Selectivity ratio of IC50 for human MCF-10A cells to IC50 for human SK-HEP1 cells
How it was run: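 Cytotoxicity by SRB assay: cells seeded in 96-well plates and treated with compounds; fixed, stained with 0.4% SRB in 1% acetic acid, dye dissolved in 10 mM Tris (pH 10.0), absorbance read at 515 nm. IC50 by non-linear regression, means of at least three experiments; ratio of MCF10A IC50 to cancer-line IC50.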

MDA-MB-231 [14] = assay: Down regulation of VIM mRNA expression in human MDA-MB-231 cells at 50 to 200 nM measured after 24 hrs by RT-PCR analysis; assay type: functional, cell-based; settings: dose 50-200 nM
[15] = Selectivity ratio of IC50 for human MCF-10A cells to IC50 for human A549 cells; assay type: toxicity; settings: MCF-10A cells versus A549 cells, read-out: Ratio IC50
MDA-MB-231 [16] = assay: Antimetastatic activity against human MDA-MB-231 cells xenografted in BALB/c nu mouse assessed as down regulation of vimentin expression in tumor tissue at 5 to 15 mg/kg, ip administered thrice per week for 38 days measured 1 week post last dose by H and E staining based immunohistochemical analysis; assay type: functional, organism-based; settings: dose 5-15 mg/kg, time 45.0 day; how it was run: as §4

In the case of `O=C(NCC[Se][Se]CCNC(=O)/C(Cc1ccccc1)=N/O)/C(Cc1ccccc1)=N/O`, the IC50 (HCT-116) is reported as 0.09 µM, the inhibition in vivo at 5 mg/kg (MDA-MB-231 [1]) is reported as 45.5% and the Activity (MDA-MB-231 [2]) is reported as “Active”. For the same compound, the IC50 (MCF-10A) was 18.1 µM, the IC50 (SNU-638) was 0.05 µM and the Activity (MDA-MB-231 [3]) was “Active”. The IC50 (MDA-MB-231 [4]) was 0.06 µM, the Activity (MDA-MB-231 [5]) was “Active” and the IC50 (SK-HEP1) was 0.12 µM. The Activity (MDA-MB-231 [6]) was “Active”, the selectivity ratio [7] was > 100 and the Activity (MDA-MB-231 [8]) was “Active”. For the same compound, the inhibition in vivo at 15 mg/kg (MDA-MB-231 [9]) was 55.1%, the Activity (MDA-MB-231 [10]) was “Active” and the inhibition [11] was “Active”. The Activity (MDA-MB-231 [12]) was “Dose-dependent effect”, the “Ratio IC50” value [13] was >100 and the Activity (MDA-MB-231 [14]) was “Active”. The selectivity ratio [15] was > 100 and the Activity (MDA-MB-231 [16]) was “Active”.

From ChEMBL document CHEMBL4706701, “Synthesis and biological activity of selenopsammaplin A and its analogues as antitumor agents with DOT1L inhibitory activity” (Bioorg Med Chem, 2021)
